From PubChem
Compounds with a hit are over-represented: about 1.7% of the library has one in this group of screens.
eIF4H inh – human eIF4H binding inhibitors, primary screen, translation initiation inhibitor project, biochemical, uHTS, fluorescence polarization | hit rate 0.94% among 290,000 | eIF4H fluorescence polarization binding assay | Eukaryotic translation initiation factor 4H (Homo sapiens), Q15056 | AID 2012, 2009 | inhibition, % at 35 µM;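 note: calls also rest on retests at 20 µM and on dose response follow-up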
PABP FP inh – PABP poly(A) RNA binding inhibitors, primary screen, biochemical, fluorescence polarization, uHTS; hit rate 1% among 290,000; inhibition, % at 35 µM; AID 2014, 2009; Polyadenylate-binding protein 1 (Homo sapiens), P11940;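 note: calls also rest on retests at 20 µM and on dose response follow-up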
Target sequence (P11940 whole entry, looked up): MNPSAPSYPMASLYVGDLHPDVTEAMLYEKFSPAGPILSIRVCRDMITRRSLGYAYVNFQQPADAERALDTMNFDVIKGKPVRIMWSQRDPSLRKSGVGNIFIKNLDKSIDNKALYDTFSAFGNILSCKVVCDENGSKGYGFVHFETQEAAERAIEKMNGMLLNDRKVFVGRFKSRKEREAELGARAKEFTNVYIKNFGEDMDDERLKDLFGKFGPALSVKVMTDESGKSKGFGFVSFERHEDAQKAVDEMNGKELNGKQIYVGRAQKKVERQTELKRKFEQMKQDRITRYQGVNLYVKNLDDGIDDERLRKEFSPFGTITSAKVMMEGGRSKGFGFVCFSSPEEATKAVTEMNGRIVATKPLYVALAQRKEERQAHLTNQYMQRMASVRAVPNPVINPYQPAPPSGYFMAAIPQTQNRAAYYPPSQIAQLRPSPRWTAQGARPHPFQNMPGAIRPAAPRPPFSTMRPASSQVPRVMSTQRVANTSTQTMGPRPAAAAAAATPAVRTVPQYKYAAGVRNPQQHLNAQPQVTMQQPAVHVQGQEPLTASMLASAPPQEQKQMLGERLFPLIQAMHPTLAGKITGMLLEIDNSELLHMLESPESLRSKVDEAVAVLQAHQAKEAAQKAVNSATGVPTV
SKN-1 inh – suppressors of acrylamide-induced Pgst-4::GFP reporter in worms, primary screen, SKN-1 inhibitor project, whole organism, uHTS, GFP/RFP fluorescence ratio, strain VP596. inhibition, % at 21.8 µM. hit rate 0.49% among 360,000. C. elegans VP596 Pgst-4::GFP/RFP ratio, 24 h;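 active = interference check ratio from 0.5 to 1.5 plus GFP to RFP signal ratio inhibition reaching or exceeding a fixed threshold, cut at about 30% in these data, passing the limit was not always enough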
MLLE-PAM2 inh – inhibitors of PABP1 MLLE–PAM2 peptide binding, primary screen, biochemical, fluorescence polarization, FITC-PAM2, GST-MLLE. inhibition, % at 20 µM. Polyadenylate-binding protein 1 (Homo sapiens), P11940. hit rate 0.36% among 360,000; in the data active = inhibition above about 35%, passing the limit was not always enough;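 note: plate controls were DMSO wells with GST-MLLE for no effect and wells lacking GST-MLLE protein for full effect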
MT1-MMP act inh – blockers of MT1-MMP proenzyme processing, primary screen, HT1080 RFP-PRO-GFP cells, GFP/RFP fluorescence. GFP/RFP ratio fluorescence, overnight; percent of plate control window, DMSO zero. GFP/RFP ratio change, % at 20 µM. hit rate 0.061% among 360,000. AID 651647, 2012;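 active = GFP/RFP ratio change of at least 30% with cell ATP level not reduced by more than half and red fluorescence within 50% of control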
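Test system: HT1080 RFP-PRO-GFP cells; Benchmarks: DMSO and RFP-L50D-GFP cell wells; Timing: cells overnight before dosing, compound overnight, 37 °C, 5% CO2; Compound: one 20 µM compound dose with 1% DMSO; Read-out: GFP/RFP fluorescence ratio.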
* hit, by the source's call; i = inactive; ? = inconclusive; nt = no result given; + = active, no number. Unless noted, the rule behind the calls is not given here.

SMILES	eIF4H inh	PABP FP inh	SKN-1 inh	MLLE-PAM2 inh	MT1-MMP act inh
Cc1cc2cc(CNC(=O)c3ccc(S(=O)(=O)N(C)C)cc3)ccc2n1C	?	5.3	44.5*	50.3*	31.7
NC(=O)NC(=O)CC1S/C(=N/N=C2\CSC(=O)N2)NC1=O (stereo not given)	11.8	-5.0	-5.1	43.3*	-0.5
Cc1ccc(C)c(NCC(=O)c2ccc(Cl)cc2)c1	-0.8	-10.6	-13.1	20.4	0.9
N#C/C(=C/C1=C(N2CCOCC2)C(=C/c2ccc(Cl)cc2)/CC1)C(=O)Nc1ccccc1F	nt	nt	43.9*	-22.4	8.4
Oc1cccc(C=NN=C2c3ccccc3-c3ccccc32)c1	nt	nt	0.8	14.2	-0.7
COc1ccc(/C=C2\C(=O)ON=C2c2ccccc2)cc1	-6.1	4.1	8.5	35.6	2.8
N#CC(c1ccc(Cl)cc1)c1ccc2c(C(F)(F)F)cc(C(F)(F)F)nc2n1 (stereo not given)	-10.7	-1.0	36.7*	15.5	-16.9
CCc1cc(=O)oc2cc(C)cc(OCC(=O)NCc3cccnc3)c12	79.1*	7.2	20.8	8.9	-1.7
Cc1ccc(-n2c(SCC(=O)NC3CCS(=O)(=O)C3)nc3ccccc3c2=O)cc1C (stereo not given)	nt	nt	-2.2	8.5	-4.4
NC(=N\N=Cc1ccco1)/C(N)=N/N=Cc1ccco1	nt	nt	19.6	-6.6	2.3
Cc1cc2cc(CNC(=O)Nc3cccc(Cl)c3)ccc2n1C	45.6	-5.5	54.9	85.7	30.1
O=C1c2ccccc2-c2cc(Br)ccc2NC1O (stereo not given)	nt	nt	-1.6	-16.1	-1.8
Cn1ncc2c(Nc3ccccc3Cl)nc(Cl)nc21	-10.1	3.5	22.6	10.4	-0.8
O=S(=O)(c1ccc(Cl)cc1)N1CCC(N2CCOCC2)CC1	-1.1	1.5	11.7	0.0	-12.5
COc1ccc(CCCC(=O)N/N=C/c2ccc(C)cc2)cc1	6.1	9.1	-5.4	-7.7	-0.4
CCOC(=O)c1csc(NC(=O)CCS(=O)(=O)c2ccc(Cl)cc2)n1	nt	nt	6.8	18.5	-2.0
Cc1cccc(NC(=O)C(NS(=O)(=O)c2ccc3c(c2)CCC(=O)N3)c2ccccc2)n1 (stereo not given)	-2.0	-5.2	3.6	44.1*	4.5
COc1cc(NC(=O)CCc2nnc3ccc(N4CCN(C)CC4)nn23)cc(OC)c1	-3.1	-9.9	-2.0	-8.1	-5.2
CCN(CC)c1nc2ccccc2nc1C(C#N)C(=O)NCCc1ccccc1 (stereo not given)	28.6*	70.2	-36.5	48.0	-175.5
Clc1ccccc1/C=C/c1ccnc2ccccc12	-2.6	1.8	35.3*	3.5	-4.1
COc1cccc(NC(=O)CN(C)C(=O)c2ccc3c(c2)S(=O)(=O)N=C2CCCCCN23)c1	nt	nt	0.9	-70.3	0.7
O=C(Nc1ccc(S(=O)(=O)NCc2ccccc2)cc1)c1ccc(Br)o1	-6.4	-8.9	-11.1	5.0	0.7
Cc1cc(OCc2nc3ccccc3s2)ccc1N	20.5	0.6	11.9	20.7	-2.2
O=C(/C=C/c1ccco1)Nc1ccccc1C(=O)O	94.7	66.7*	9.9	16.1	-0.8
CC1C2(C)OCC(C#N)(C(=N)O2)C1(C#N)C#N (stereo not given)	62.7*	36.1*	nt	nt	nt
SMILES	eIF4H inh	PABP FP inh	SKN-1 inh	MLLE-PAM2 inh	MT1-MMP act inh
CC(C)Cc1nnc(NC(=O)CCC(=O)NCc2ccccc2Cl)s1	-7.3	1.4	26.5	1.1	0.2
COc1cccc(-c2nc(-c3ccccc3)nc(N3CCN(C)CC3)c2C#N)c1	+	59.4	11.0	1.1	-3.9
CCN(CC)Cc1c(O)c(Cl)cc2c(C)cc(=O)oc12	?	-0.5	19.6	40.8*	-0.7
CCCC1OC(c2cc3c(cc2Cl)OCO3)OCC1CC (stereo not given)	nt	nt	-5.1	-0.2	-0.1
Cc1ccc(S(=O)(=O)N2CCN(CCOc3ccccc3)CC2)cc1	nt	nt	12.8	-5.7	-4.3
O=C(NC1CC1)c1cccc(NC(=O)c2cn3ccccc3n2)c1	nt	nt	-4.9	-21.9	14.8
COc1ccc(C2C(C(=O)c3ccco3)=C(O)C(=O)N2c2nnc(C)s2)cc1 (stereo not given)	?	?	-7.9	35.7	-13.0
COc1cccc(-c2cc(NC=O)c3ncc(-c4ccc(F)c(Cl)c4)n3c2)c1	nt	nt	-0.6	-24.9	-1.7
O=C(Cc1ccc(F)cc1)c1ccc(O)cc1O	74.9*	87.8*	13.1	20.9	-6.8
N#CC(C#N)=C(N)/C(C#N)=C/c1cc(O)c(O)c(O)c1	nt	nt	92.9*	-96.9	-17.8
COc1ccc(C2C(C(=O)c3ccco3)=C(O)C(=O)N2c2nnc(C)s2)cc1OC (stereo not given)	?	?	-8.8	44.0*	-11.0
O=c1[nH]c(SCc2ccccc2Cl)nc2[nH]ncc12	-7.6	-0.9	-10.0	-16.1	-1.4
O=c1c(/C=N/OCc2ccc(Cl)cc2Cl)c[nH]n1-c1cccc(Cl)n1	24.7*	73.5	20.6	-8.1	0.5
CCc1ccc(C(N)=S)cc1	-6.7	?	-0.7	41.4*	-2.2
CCOC(=O)C1=C(CSc2nc(-c3ccncc3)ccc2C#N)OC(N)=C(C#N)C1c1cccnc1 (stereo not given)	119.5*	119.0*	23.6	0.8	-16.1
CCOC(=O)Cc1cc(=O)c2c(=O)n(-c3ccccc3)[nH]c2[nH]1	6.0*	54.5*	12.4	-7.7	3.3
CN(C)S(=O)(=O)c1ccc(C(=O)OCC(=O)NCc2ccco2)cc1	69.2*	?	4.4	-15.1	-1.7
COC(=O)c1sc(=S)n(-c2cc(F)ccc2F)c1N	-9.8	-10.7	6.1	39.5*	7.9
Cc1cc(C(F)(F)F)nc(SCC(=O)NC2=NC(=O)C(C)S2)n1 (stereo not given)	-2.4	7.3	-9.1	44.4*	-0.7
Cn1cccc1/C=C1\CCC/C(=C\c2cccn2C)C1=O	52.1*	60.7*	13.1	i	-237.9
O=c1c2ccccc2[nH]c2ccc(O)cc12	91.9*	68.3*	23.6	26.2	-13.2
Cc1[nH]c(=O)[nH]c(=O)c1/C=C/C(=O)OCC(C)C	?	60.9*	-2.1	7.7	1.5
COc1ccc(N2Cc3cccc(C(=O)N4CCN(C(=O)c5ccco5)CC4)c3C2=O)cc1	93.3*	70.4*	0.2	-9.7	0.6
O=C(COC(=O)CCNS(=O)(=O)c1ccccc1)Nc1ccc(OC(F)F)cc1	nt	nt	45.1*	-15.7	-1.9
Cc1ccc(S(=O)(=O)NCc2ccccc2)cc1C(=O)NCCc1ccc(S(N)(=O)=O)cc1	nt	nt	-13.9	4.8	6.7
